# Source: PubChem BioAssay
# The list is not random: actives were taken first. Their share in the collection is about 1.3%.
# CHT allo act = allosterically activates the human high affinity choline transporter. CHT-expressing cells, membrane potential dye, choline EC20; hits give high values; LV-AA mutant CHT in HEK293 cells. B-score at 10 µM. 310,000 compounds, 0.49% hits;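 active = initial fluorescence not abnormally high and integrated response B-score, plate-corrected, over 3 SD above library mean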
# CHT block = inhibitors of human choline transporter CHT; Q9GZV3; CHT-expressing cells, membrane potential dye, choline response; hits give low values; B-score at 10 µM; 310,000 compounds, 0.86% hits;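 active = B-score over 3 SD under the library average, and starting fluorescence ratio not unusually high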;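 note: choline stimulus applied at its EC90 after an EC20 pre-addition; B-score computed on integrated fluorescence ratio after choline addition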
# procasp7 counter = activates human procaspase-7, counter-screen for procaspase-3 activators; 330,000 compounds, 0.093% hits; P55210; AID 463210; recombinant procaspase-7, Ac-DEVD-pNA absorbance 405 nm; D23A/D198A/D206A triple mutant, cannot self-cleave; scale: DMSO 0, 5 µM enzyme 100; activation, % at 8.5 µM;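 active = percent activation above the screen-wide mean plus 3 SD, cut at about 25% in these data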
# Target sequence (P55210 whole entry D23A/D198A/D206A): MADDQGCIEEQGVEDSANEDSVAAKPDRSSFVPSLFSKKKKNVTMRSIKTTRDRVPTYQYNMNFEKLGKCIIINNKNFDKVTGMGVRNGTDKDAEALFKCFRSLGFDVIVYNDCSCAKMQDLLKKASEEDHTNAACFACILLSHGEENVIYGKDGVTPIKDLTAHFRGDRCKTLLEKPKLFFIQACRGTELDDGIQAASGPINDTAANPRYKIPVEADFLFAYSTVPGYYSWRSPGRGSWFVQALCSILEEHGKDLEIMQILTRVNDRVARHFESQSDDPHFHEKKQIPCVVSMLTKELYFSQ
#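 signal = Epi-absorbance of released pNA at 405 nm, two timepoints | assay system = Uncleavable procaspase-7 mutant enzyme | reagent = Ac-DEVD-pNA substrate, 400 µM as added | times = 1 h enzyme–compound preincubation and 2 h substrate reaction, both 25 °C | benchmarks = low DMSO alone, high DMSO plus 5 µM PC-7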
# procasp3 activ = activates human procaspase-3; recombinant procaspase-3 D3A, Ac-DEVD-pNA absorbance 405 nm; 330,000 compounds, 0.11% hits; P42574; activation, % at 8.5 µM;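 active = activation above the mean of all tested compounds plus 3 SD, cut at about 21% in these data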;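 note: 0% = DMSO alone and 100% = DMSO wells spiked with extra 5 µM PC-3 D3A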
# Target sequence (P42574 whole entry D9A/D28A/D175A): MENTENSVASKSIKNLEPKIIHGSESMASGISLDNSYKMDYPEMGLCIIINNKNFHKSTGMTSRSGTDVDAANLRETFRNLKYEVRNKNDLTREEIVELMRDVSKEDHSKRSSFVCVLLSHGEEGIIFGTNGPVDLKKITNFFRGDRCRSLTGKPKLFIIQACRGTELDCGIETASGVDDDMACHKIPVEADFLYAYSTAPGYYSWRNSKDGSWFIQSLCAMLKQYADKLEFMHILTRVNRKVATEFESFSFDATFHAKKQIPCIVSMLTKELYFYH
#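 Compound: 8.5 µM single point, 0.8% DMSO / Material: Autoprocessing-dead procaspase-3 D3A mutant enzyme / Timing: 1 h preincubation plus 2 h reaction at 25 °C / Medium: Zinc-free HEPES/NaCl buffer with 0.01% Triton X-100 at pH 7.4 / Technique: 405 nm absorbance of p-nitroaniline, reads at 0 and 120 min / Repeats: one well per compound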
# CHT act confirm = human CHT activation, confirmatory screen; 2,500 compounds, 91% hits; shares compounds with CHT allo act; CHT-expressing cells, membrane potential dye fluorescence (FDSS); % of choline EC20–EC90 response window; HEK293 expressing CHT LV-AA mutant; choline added at its EC20; activation, % at 10 µM; AID 504833;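 active = primary screen active, with duplicate mean activation above negative control mean plus 3 SD, cut at about 11% in these data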
# HEK293 MP dye = CHT activator counter-screen hit in parental HEK293 cells; shares compounds with CHT allo act; membrane potential dye fluorescence (FDSS); measured after EC20 choline addition; ratio readout change at 10 µM, hits read low; 2,500 compounds, 62% hits; AID 623908;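 active = duplicate-averaged ratio beyond 3 SD from buffer wells, up or down, though filed actives are nearly all decreases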
# Starred values were filed as active, the others as inactive; i = inactive; . = not tested or not shown.
SMILES,CHT allo act,CHT block,procasp7 counter,procasp3 activ,CHT act confirm,HEK293 MP dye
Fc1cccc(CSc2nc3ncccc3[nH]2)c1,i,i,10.6,5.3,.,.
CCN(Cc1ccccc1)C(c1ccc(Cl)cc1)c1nnnn1C(C)(C)C (stereo unspecified),7.19*,i,3.3,-1.8,31.6*,i
COc1cc(N)c(Cl)cc1C(=O)OCC(=O)NCC1CCCCC1,.,.,-1.2,12.6,.,.
COc1cc(C(=O)OCCCN(C)C)cc(OC)c1OC,i,i,8.5,3.7,.,.
C[n+]1c2n(c3ccccc31)N=C(c1ccccc1)CS2,7.09*,i,-29.6,-20.7,57.9*,-55*
Oc1ccccc1N=Nc1nc(-c2ccccc2)c(-c2ccccc2)[nH]1,i,i,-0.9,-8.3,-0.5,i
CCCCN(CCCNC(=O)C1CCN(C(=O)c2cc3sccc3n2C)CC1)Cc1ccccc1,10.3*,i,3.3,7.2,60.2*,-29.5*
O=C(O)c1ccc(/C=N\Nc2ccc(S(=O)(=O)N3CCOCC3)cc2[N+](=O)[O-])cc1,i,i,9.1,-5.3,.,.
COCCN(Cc1nc2ccccc2c(=O)[nH]1)C(=O)COc1cccc(C(C)=O)c1,.,.,-0.7,12.8,.,.
CC[n+]1c(C)sc2cc(C)ccc21,i,i,-20.9,-24.0,67.5*,-58*
COc1ccc(N2CCc3c(C)nc4c(OC)cccc4c32)cc1,i,i,-1.8,-1.8,33.4*,-55.9*
O=C(CC1C(=O)NCCN1C(=O)Nc1ccccc1)Nc1cccc(Cl)c1 (stereo unspecified),i,i,-2.5,3.9,.,.
Cc1cc(NC(=O)c2cnn3cccnc23)no1,7.66*,i,1.3,6.9,62.9*,-53.9*
COc1ccccc1CN(C(=O)Cc1cccs1)C(C(=O)NC1CCCC1)c1ccncc1 (stereo unspecified),i,i,-12.2,4.6,0.3,i
COc1ccc2c(c1)sc1nc(=O)ccn12,i,i,4.9,-0.8,.,.
c1cc(-c2sc(-c3ccncc3)c(-c3ccncc3)c2-c2ccncc2)ccn1,i,i,9.4,11.4,59.1*,-47.4*
CC(C)(C)c1ccc(C(=O)N2CCC(=O)N(C(COCc3ccccc3)Cc3ccccc3)CC2)cc1 (stereo unspecified),i,i,-3.6,3.3,2.8,i
COc1ccc(NC(=O)c2sc3nc(C)cc(C)c3c2N)cc1,i,i,-23.9,-45.3,.,.
C#CCOCCOCCOCCNc1nc(N2CCN(C(=O)C([C@@H](C)CC)n3cc(C(N)CC(C)C)nn3)CC2)nc(N2CCN(C(=O)[C@H](CCCCN)n3cc(C(N)COC(=O)C(F)(F)F)nn3)CC2)n1 (stereo partly specified),i,i,7.1,0.5,.,.
CCC1=[N+](CC(=O)c2ccc(C)cc2)CCn2c(C)ccc21,i,i,-6.7,-4.4,32.5*,i
CCN(CC)S(=O)(=O)c1cc(C(=O)OCC(=O)Nc2cccc(S(=O)(=O)N(C)C)c2)ccc1F,14.6*,i,7.2,2.0,22.0*,i
CCOCCCn1c(=NC(C)=O)c(C(=O)OCC)cc2c(=O)n3ccccc3nc21,i,i,-6.0,-8.7,17.2*,-41.6*
CN(Cc1ccco1)C(=O)c1ccc(CNS(=O)(=O)c2ccc3c(c2)C(C)(C)C(=O)N3C)cc1,i,i,1.8,12.9,.,.
Cc1ccc(NC(=O)CN(C)C(=O)CSc2nnc(N)s2)cc1,.,.,2.9,9.5,.,.
NS(=O)(=O)c1ccc(NC(=O)COC(=O)c2ccc(Cl)cc2[N+](=O)[O-])cc1,i,i,-3.8,9.2,.,.
SMILES,CHT allo act,CHT block,procasp7 counter,procasp3 activ,CHT act confirm,HEK293 MP dye
CCNC(=S)SCCOc1ccccc1C,i,i,-4.2,-5.9,.,.
Cc1ccc(NS(=O)(=O)c2ccc(Cl)c(C(=O)Nc3cccc(C(=O)O)c3)c2)cc1,i,i,6.8,6.5,.,.
COc1ccc(C2=C/C(=C\c3ccccc3OC(C)=O)C(=O)O2)cc1,i,i,-14.4,12.2,.,.
Brc1ccc(-c2csc(N3CCc4ccccc4C3)n2)cc1,i,i,5.2,-0.7,.,.
CC1CCCCN1CCNC(=O)c1cc2c(=O)n(C)c3ccccc3c2n1C (stereo unspecified),i,i,5.5,-0.2,29.7*,-20.8*
Cc1ccc(COn2c(-c3ccc(Cl)cc3Cl)nc3ncccc32)cc1,6.61*,i,4.8,8.6,30.6*,i
O=C(NC1CCCC1)C(c1ccsc1)N(Cc1ccccc1)C(=O)Cc1cccs1 (stereo unspecified),6.86*,i,4.4,6.3,42.7*,i
CC(=O)c1ccc(S(=O)(=O)Nc2ccc(-c3cn4c(n3)SCC4)cc2)cc1,i,i,6.5,9.3,.,.
Cc1onc(-c2ccccc2)c1C(=O)Nc1ccc(Cl)c(S(=O)(=O)N2CCOCC2)c1,.,.,-1.8,5.2,.,.
CC(C)CCN1C(Nc2ccccc2)=NC[C@@H]1Cc1ccccc1,6.97*,i,-1.6,-1.5,20.9*,i
COc1cccc(N2CCc3c(C)nc4ccc(Cl)cc4c32)c1,i,i,.,.,41.5*,-28.7*
CSc1ccccc1C(=O)N(C)C(c1ccccc1)c1ccccc1,i,i,-1.3,0.9,44.9*,i
CCN1CCN(c2nc(-c3ccccn3)nc3ccccc23)CC1,i,i,10.5,-2.4,57.4*,-91.7*
Clc1cccc(COn2c(-c3ccc(Cl)cc3Cl)nc3ncccc32)c1,i,i,3.8,8.9,.,.
CC(=O)Nc1cccc(NC(C)=C(C#N)C#N)c1,i,i,-3.6,-5.5,.,.
CC(=O)c1cc(C#N)c(NCCCN(C)C)nc1C,i,i,4.1,7.5,54.1*,-32.3*
Nc1ccc2c(c1)N1CCN=C1S2,i,i,-18.9,5.3,54.0*,-48.6*
O=C(c1cccc(C(F)(F)F)c1)C1CCCN(Cc2cccn2-c2ccccn2)C1 (stereo unspecified),12.1*,i,0.2,-3.9,-5.3,i
CCN(CC)CCCCNc1ncc2cc(-c3cc(OC)cc(OC)c3)c(NC(=O)NC(C)(C)C)nc2n1,6.73*,i,4.8,-1.0,46.5*,-22.8*
CC(C)C(c1nnnn1C1CCCC1)N(C)C1CCCCC1 (stereo unspecified),i,i,-2.0,-3.6,.,.
CN(C)S(=O)(=O)c1cccc(NC(=O)COC(=O)c2ccc3ccccc3n2)c1,.,.,1.2,3.2,.,.
COc1ccc(CC2(C)OC(c3ccc(C)c([N+](=O)[O-])c3)=NN2C(C)=O)cc1 (stereo unspecified),i,i,5.0,-9.0,27.0*,i
